The campaign covered roughly 2,400 compounds. About 940 (39%) were called active.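 How the source made its calls: active means inhibition above the plate's mean compound inhibition plus 3 SD, computed per plate (cut at about 22% in these data); inactive means the rest.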 Only a sample is shown.
Assay: reduced calcium signal in Ga16 cells – fluorescence, CHO-Ga16 cells, counter-screen for TAAR1 agonist project (AID 651952);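 further: 0% = EC80 ATP with DMSO and 100% = DMSO wells without ATP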
Details: CHO-Ga16 ATP-induced calcium, Fluo-8 fluorescence; at 3 µM; hits give high values
In short: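 replicates = triplicate wells per compound | material = CHO-Gα16 parent cell line without hTAAR1 | incubation = 17–24 h seeding, dye 75 min 37 °C, 30 min RT | measure = percent inhibition from peak-to-pre-ATP-basal fluorescence ratio, scaled between controls | signal = Fluo-8 fluorescence, Ex 470–495 nm, Em 515–575 nm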

SMILES | inhibition
Cc1cccc(N2C(=O)NC(=O)/C(=C\c3cnn(-c4ccccc4)c3)C2=O)c1 | 40.6% (active)
CC(Cc1ccccc1)NC=O (centres undefined) | 11.2% (inactive)
CCCCC(=O)N/N=C/c1c(O)n(CC)c(=S)n(CC)c1=O | 64.5% (active)
O=C1NC(=O)N(Cc2ccco2)C(=O)/C1=C\c1ccc(-c2ccc(F)cc2)o1 | 44% (active)
c1ccc(CCNC2CCCCCC2)cc1 | 2.61% (inactive)
COc1ccc(Br)cc1CNCCc1cccc(Cl)c1 | 14.7% (inactive)
CCC(=NCCc1ccccc1)c1c(O)n(C2CCCCC2)c(=O)[nH]c1=O | 21.1% (inactive)
Clc1ccc2nc3c(c(-c4ccccc4)c2c1)CNCC3 | 0.28% (inactive)
NCC(O)c1ccc(O)cc1 (centres undefined) | 3.87% (inactive)
